Drawing on ChEMBL document CHEMBL1641436, “Synthesis of sugar-amino acid-nucleosides as potential glycosyltransferase inhibitors” (Bioorg Med Chem, 2011), this text covers inhibition and IC50 for 14 compounds.

One test addresses T1, Galactofuranosyltransferase GlfT2 (Mycobacterium tuberculosis) (UniProt O53585).
T1 sequence (whole entry): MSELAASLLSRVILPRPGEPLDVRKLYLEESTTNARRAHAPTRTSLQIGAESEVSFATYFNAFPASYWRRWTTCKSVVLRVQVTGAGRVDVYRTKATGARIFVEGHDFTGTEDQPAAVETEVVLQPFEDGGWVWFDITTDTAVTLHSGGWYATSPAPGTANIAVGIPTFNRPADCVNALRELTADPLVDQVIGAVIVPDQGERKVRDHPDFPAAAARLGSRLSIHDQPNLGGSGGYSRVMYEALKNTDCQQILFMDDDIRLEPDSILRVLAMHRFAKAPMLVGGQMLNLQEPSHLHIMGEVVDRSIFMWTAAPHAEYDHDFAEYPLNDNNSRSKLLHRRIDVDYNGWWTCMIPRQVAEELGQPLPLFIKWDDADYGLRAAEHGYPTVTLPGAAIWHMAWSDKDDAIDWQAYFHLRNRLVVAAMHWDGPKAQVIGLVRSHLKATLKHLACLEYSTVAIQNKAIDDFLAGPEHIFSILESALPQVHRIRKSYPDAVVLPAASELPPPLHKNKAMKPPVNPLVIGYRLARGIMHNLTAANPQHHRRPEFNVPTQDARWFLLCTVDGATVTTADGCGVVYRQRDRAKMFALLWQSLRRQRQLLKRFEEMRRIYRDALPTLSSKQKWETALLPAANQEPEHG
Nature of the test: Inhibition of Mycobacterium tuberculosis GIFT2 at 4 mM at pH7.6 by spectrophotometric assay. In a few lines:
(§1)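 Coupled PK/LDH spectrophotometric assay of GlfT2. Mix contained 100 mM MOPS pH 7.6, 50 mM KCl, 20 mM MgCl2, 1.1 mM NADH, 3.5 mM PEP, 3.75 U PK and 16.8 U LDH, with β-D-Galf-(1→5)-β-D-Galf-(1→6)-β-D-Galf-octyl as acceptor. Diluted GlfT2 was added to start the reaction at 37 °C, with A340 read every 10–15 s. Closest duplicate velocities were blank-corrected and expressed as % of mean control.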
`NC(=O)CC[C@H](NC(=O)C[C@H]1O[C@H](CO)[C@H](O)[C@H](O)[C@H]1O)C(=O)NC[C@H]1O[C@@H](n2ccc(=O)[nH]c2=O)[C@H](O)[C@@H]1O`: the inhibition was below 10%. `NC(=O)CC[C@H](NC(=O)C[C@H]1O[C@H](CO)[C@H](O)[C@H](O)[C@H]1O)C(=O)NC[C@H]1O[C@@H](N2CCC(=O)NC2=O)[C@H](O)[C@@H]1O` registered an inhibition below 10%.

On to `O=C1CCN([C@@H]2O[C@H](CNC(=O)[C@H](Cc3c[nH]c4ccccc34)NC(=O)C[C@H]3O[C@H](CO)[C@H](O)[C@H](O)[C@H]3O)[C@@H](O)[C@H]2O)C(=O)N1`, for which the inhibition was found to be 53%. `O=C(C[C@H]1O[C@H](CO)[C@H](O)[C@H](O)[C@H]1O)N[C@@H](Cc1c[nH]c2ccccc12)C(=O)NC[C@H]1O[C@@H](n2ccc(=O)[nH]c2=O)[C@H](O)[C@@H]1O` yielded an inhibition of 75%. The compound `O=C1CCN([C@@H]2O[C@H](CNC(=O)[C@H](Cc3cnc[nH]3)NC(=O)C[C@H]3O[C@H](CO)[C@H](O)[C@H](O)[C@H]3O)[C@@H](O)[C@H]2O)C(=O)N1` gave an inhibition of 18%.

Take `O=C(C[C@H]1O[C@H](CO)[C@H](O)[C@H](O)[C@H]1O)N[C@@H](Cc1cnc[nH]1)C(=O)NC[C@H]1O[C@@H](n2ccc(=O)[nH]c2=O)[C@H](O)[C@@H]1O`: the inhibition came out at 79%.

A further test has as its target T2, Galactofuranosyltransferase GlfT2 (Mycobacterium tuberculosis, UniProt O53585).
T2 sequence (O53585 whole entry): T1 sequence (whole entry)
Nature of the test: Inhibition of Mycobacterium tuberculosis GIFT2 at pH7.6 by spectrophotometric assay.
In the case of `O=C(C[C@H]1O[C@H](CO)[C@H](O)[C@H](O)[C@H]1O)N[C@@H](Cc1cnc[nH]1)C(=O)NC[C@H]1O[C@@H](n2ccc(=O)[nH]c2=O)[C@H](O)[C@@H]1O`, the 50% inhibitory concentration (IC50) turned out to be 332 µM.

In another test the target is T1, Galactofuranosyltransferase GlfT2 (Mycobacterium tuberculosis). Nature of the test: Inhibition of Mycobacterium tuberculosis GIFT2 at 2 mM at pH7.6 by spectrophotometric assay. The essentials: as §1
Compound `O=C1CCN([C@@H]2O[C@H](CNC(=O)[C@H](Cc3cnc[nH]3)NC(=O)C[C@H]3O[C@@H](CO)[C@H](O)[C@H]3O)[C@@H](O)[C@H]2O)C(=O)N1` registered an inhibition below 10%.

As to `O=C(C[C@H]1O[C@@H](CO)[C@H](O)[C@H]1O)N[C@@H](Cc1cnc[nH]1)C(=O)NC[C@H]1O[C@@H](n2ccc(=O)[nH]c2=O)[C@H](O)[C@@H]1O`, the inhibition was determined as 37%. For `O=C(C[C@@H]1O[C@@H](CO)[C@H](O)[C@H]1O)N[C@@H](Cc1cnc[nH]1)C(=O)NC[C@H]1O[C@@H](n2ccc(=O)[nH]c2=O)[C@H](O)[C@@H]1O`, the inhibition is 14%. For the compound `O=C(C[C@@H]1O[C@@H](CO)[C@H](O)[C@H]1O)N[C@@H](Cc1c[nH]c2ccccc12)C(=O)NC[C@H]1O[C@@H](n2ccc(=O)[nH]c2=O)[C@H](O)[C@@H]1O`, the inhibition was below 10%. `O=C1CCN([C@@H]2O[C@H](CNC(=O)[C@H](Cc3cnc[nH]3)NC(=O)C[C@@H]3O[C@@H](CO)[C@H](O)[C@H]3O)[C@@H](O)[C@H]2O)C(=O)N1` yielded an inhibition below 10%.

`O=C(C[C@H]1O[C@@H](CO)[C@H](O)[C@H]1O)N[C@@H](Cc1c[nH]c2ccccc12)C(=O)NC[C@H]1O[C@@H](n2ccc(=O)[nH]c2=O)[C@H](O)[C@@H]1O` displayed an inhibition of 30%.

With `O=C1CCN([C@@H]2O[C@H](CNC(=O)[C@H](Cc3c[nH]c4ccccc34)NC(=O)C[C@@H]3O[C@@H](CO)[C@H](O)[C@H]3O)[C@@H](O)[C@H]2O)C(=O)N1`, the inhibition is below 10%.

On to `O=C1CCN([C@@H]2O[C@H](CNC(=O)[C@H](Cc3c[nH]c4ccccc34)NC(=O)C[C@H]3O[C@@H](CO)[C@H](O)[C@H]3O)[C@@H](O)[C@H]2O)C(=O)N1`, for which the inhibition was below 10%.

Broadly, the inhibition is the change of the read-out against control, counted positive when it falls. Lower therefore signals little suppression. One may read the IC50 as the concentration that inhibits the measured activity by half. High values mean a need for much substance, low ones inhibition by little substance.
